≈ marks a conversion by molar mass, not a printed value.
How the values were obtained:
Assay type in all cases: functional
[1] = test system: Staphylococcus aureus; assay: Antibacterial activity against vancomycin/methicillin-susceptible Staphylococcus aureus Newman […] after 24 hrs by broth microdilution method
Outline: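 Broth microdilution in cation-adjusted Mueller-Hinton II broth. […] Each well received ~10^5 CFU of exponential-phase bacteria and was incubated at 37 °C for 24 h. MIC was taken as the lowest concentration giving complete growth inhibition, interpreted per CLSI.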

[2] = test system: Staphylococcus aureus; assay: Antibacterial activity against healthcare-associated methicillin-resistant/vancomycin-intermediate Staphylococcus aureus Mu50 after 24 hrs by broth microdilution method; details: Mu50, 24 h
Outline: (§1)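 Broth microdilution in cation-adjusted Mueller-Hinton II broth. DMSO stocks were diluted in broth and twofold serially from 128 to 0.0625 μg/mL or lower. Each well was inoculated with ~10^5 CFU of exponential-phase bacteria and incubated at 37 °C for 24 h. MIC was the lowest concentration giving complete growth inhibition, read per CLSI. Growth controls contained broth plus DMSO.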

[3] = test system: Enterococcus faecium; assay: Antibacterial activity against glycopeptide-resistant Enterococcus faecium Efm-HS-0649 vanA after 24 hrs by broth microdilution method; details: Efm-HS-0649, 24 h; outline: as §1
[4] = test system: Enterococcus faecium; assay: Antibacterial activity against glycopeptide-resistant Enterococcus faecium Efm-HS-06188 vanA after 24 hrs by broth microdilution method; details: Efm-HS-06188, 24 h; outline: as §1
[5] = test system: Enterococcus faecium; assay: Antibacterial activity against glycopeptide-resistant Enterococcus faecium Efm-HS-0847 vanM after 24 hrs by broth microdilution method; details: Efm-HS-0847, 24 h; outline: as §1
[6] = test system: Enterococcus faecium; assay: Antibacterial activity against glycopeptide-resistant Enterococcus faecium Efm-HS-08257 vanM after 24 hrs by broth microdilution method; details: Efm-HS-08257, 24 h; outline: as §1
[7] = test system: Enterococcus faecium; assay: Antibacterial activity against glycopeptide-resistant Enterococcus faecium Efm-HS-vb01 vanB after 24 hrs by broth microdilution method; details: Efm-HS-vb01, 24 h; outline: as §1

Row | Compound | MIC90 [1] [µg/mL] | MIC90 [2] [µg/mL] | MIC [3] [µg/mL] | MIC [4] [µg/mL] | MIC [5] [µg/mL] | MIC [6] [µg/mL] | MIC [7] [µg/mL]
1 | CN[C@H](CC(C)C)C(=O)N[C@H]1C(=O)N[C@@H](CC(N)=O)C(=O)N[C@H]2C(=O)N[C@H]3C(=O)N[C@H](C(=O)N[C@H](C(=O)O)c4cc(O)c(CNCCCNC(=O)[C@H](O)[C@@H](O)[C@H](O)[C@H](O)CO)c(O)c4-c4cc3ccc4O)[C@H](O)c3ccc(c(Cl)c3)Oc3cc2cc(c3O[C@@H]2O[C@H](CO)[C@@H](O)[C@H](O)[C@H]2O[C@H]2C[C@](C)(NCc3ccc(-c4ccc(Cl)cc4)cc3)[C@H](O)[C@H](C)O2)Oc2ccc(cc2Cl)[C@H]1O | 0.06 (≈ 0.0313 µM) | 0.12 (≈ 0.0627 µM) | 4 (≈ 2.09 µM) | 1 (≈ 0.522 µM) | 16 (≈ 8.36 µM) | 8 (≈ 4.18 µM) | 1 (≈ 0.522 µM)
2 | CN[C@H](CC(C)C)C(=O)N[C@H]1C(=O)N[C@@H](CC(N)=O)C(=O)N[C@H]2C(=O)N[C@H]3C(=O)N[C@H](C(=O)N[C@H](C(=O)O)c4cc(O)c(CNCCO)c(O)c4-c4cc3ccc4O)[C@H](O)c3ccc(c(Cl)c3)Oc3cc2cc(c3O[C@@H]2O[C@H](CO)[C@@H](O)[C@H](O)[C@H]2O[C@H]2C[C@](C)(NCc3ccc(OCc4cccc(-c5ccccc5)c4C)c(Cl)c3)[C@H](O)[C@H](C)O2)Oc2ccc(cc2Cl)[C@H]1O | 0.12 (≈ 0.0651 µM) | 0.5 (≈ 0.271 µM) | 1 (≈ 0.543 µM) | 0.5 (≈ 0.271 µM) | 2 (≈ 1.09 µM) | 1 (≈ 0.543 µM) | 1 (≈ 0.543 µM)
3 | CCCCCCCCCCNCCN[C@@]1(C)C[C@H](O[C@H]2[C@H](Oc3c4cc5cc3Oc3ccc(cc3Cl)[C@@H](O)[C@@H](NC(=O)[C@@H](CC(C)C)NC)C(=O)N[C@@H](CC(N)=O)C(=O)N[C@H]5C(=O)N[C@H]3C(=O)N[C@H](C(=O)N[C@H](C(=O)O)c5cc(O)c(CNCCCNC(=O)[C@H](O)[C@@H](O)[C@H](O)[C@H](O)CO)c(O)c5-c5cc3ccc5O)[C@H](O)c3ccc(c(Cl)c3)O4)O[C@H](CO)[C@@H](O)[C@@H]2O)O[C@@H](C)[C@H]1O | 0.5 (≈ 0.264 µM) | 1 (≈ 0.527 µM) | 2 (≈ 1.05 µM) | 4 (≈ 2.11 µM) | 2 (≈ 1.05 µM) | 0.12 (≈ 0.0633 µM) | 2 (≈ 1.05 µM)
4 | CCCCCCCCCCNCCN[C@@]1(C)C[C@H](O[C@H]2[C@H](Oc3c4cc5cc3Oc3ccc(cc3Cl)[C@@H](O)[C@@H](NC(=O)[C@@H](CC(C)C)NC)C(=O)N[C@@H](CC(N)=O)C(=O)N[C@H]5C(=O)N[C@H]3C(=O)N[C@H](C(=O)N[C@H](C(=O)O)c5cc(O)c(CNCCO)c(O)c5-c5cc3ccc5O)[C@H](O)c3ccc(c(Cl)c3)O4)O[C@H](CO)[C@@H](O)[C@@H]2O)O[C@@H](C)[C@H]1O | 1 (≈ 0.586 µM) | 4 (≈ 2.35 µM) | 16 (≈ 9.38 µM) | 16 (≈ 9.38 µM) | 8 (≈ 4.69 µM) | 1 (≈ 0.586 µM) | 4 (≈ 2.35 µM)
5 | CN[C@H](CC(C)C)C(=O)N[C@H]1C(=O)N[C@@H](CC(N)=O)C(=O)N[C@H]2C(=O)N[C@H]3C(=O)N[C@H](C(=O)N[C@H](C(=O)O)c4cc(O)cc(O)c4-c4cc3ccc4O)[C@H](O[C@H]3C[C@](C)(N)[C@@H](O)[C@H](C)O3)c3ccc(c(Cl)c3)Oc3cc2cc(c3O[C@@H]2O[C@H](CO)[C@@H](O)[C@H](O)[C@H]2O[C@H]2C[C@](C)(NCc3ccc(-c4ccc(Cl)cc4)cc3)[C@@H](O)[C@H](C)O2)Oc2ccc(cc2Cl)[C@H]1O [ORITAVANCIN] | 0.06 (≈ 0.0335 µM) | 0.06 (≈ 0.0335 µM) | 0.25 (≈ 0.139 µM) | 0.25 (≈ 0.139 µM) | 1 (≈ 0.558 µM) | 0.5 (≈ 0.279 µM) | 0.25 (≈ 0.139 µM)
6 | CN[C@H](CC(C)C)C(=O)N[C@H]1C(=O)N[C@@H](CC(N)=O)C(=O)N[C@H]2C(=O)N[C@H]3C(=O)N[C@H](C(=O)N[C@H](C(=O)O)c4cc(O)c(CNCCO)c(O)c4-c4cc3ccc4O)[C@H](O)c3ccc(c(Cl)c3)Oc3cc2cc(c3O[C@@H]2O[C@H](CO)[C@@H](O)[C@H](O)[C@H]2O[C@H]2C[C@](C)(NCc3ccc(-c4ccc(Cl)cc4)cc3)[C@H](O)[C@H](C)O2)Oc2ccc(cc2Cl)[C@H]1O | 0.03 (≈ 0.0174 µM) | 0.12 (≈ 0.0696 µM) | 2 (≈ 1.16 µM) | 1 (≈ 0.58 µM) | 4 (≈ 2.32 µM) | 2 (≈ 1.16 µM) | ≤ 0.06
7 | CCCCCCCCCCNCCN[C@@]1(C)C[C@H](O[C@H]2[C@H](Oc3c4cc5cc3Oc3ccc(cc3Cl)[C@@H](O)[C@@H](NC(=O)[C@@H](CC(C)C)NC)C(=O)N[C@@H](CC(N)=O)C(=O)N[C@H]5C(=O)N[C@H]3C(=O)N[C@H](C(=O)N[C@H](C(=O)O)c5cc(O)c(CN[C@H]6C(O)O[C@H](CO)[C@@H](O)[C@@H]6O)c(O)c5-c5cc3ccc5O)[C@H](O)c3ccc(c(Cl)c3)O4)O[C@H](CO)[C@@H](O)[C@@H]2O)O[C@@H](C)[C@H]1O (some centres undefined) | 4 (≈ 2.19 µM) | 8 (≈ 4.39 µM) | 64 (≈ 35.1 µM) | 64 (≈ 35.1 µM) | 32 (≈ 17.5 µM) | 8 (≈ 4.39 µM) | 16 (≈ 8.77 µM)
8 | CCCCCCCCCCNCCN[C@@]1(C)C[C@H](O[C@H]2[C@H](Oc3c4cc5cc3Oc3ccc(cc3Cl)[C@@H](O)[C@@H](NC(=O)[C@@H](CC(C)C)NC)C(=O)N[C@@H](CC(N)=O)C(=O)N[C@H]5C(=O)N[C@H]3C(=O)N[C@H](C(=O)N[C@H](C(=O)O)c5cc(O)c(CN[C@H]6C(O)O[C@H](CO)[C@H](O)[C@@H]6O)c(O)c5-c5cc3ccc5O)[C@H](O)c3ccc(c(Cl)c3)O4)O[C@H](CO)[C@@H](O)[C@@H]2O)O[C@@H](C)[C@H]1O (some centres undefined) | 0.12 (≈ 0.0658 µM) | 0.5 (≈ 0.274 µM) | 16 (≈ 8.77 µM) | 8 (≈ 4.39 µM) | 8 (≈ 4.39 µM) | 8 (≈ 4.39 µM) | 1 (≈ 0.548 µM)
9 | CCCCCCc1ccc(CN[C@@]2(C)C[C@H](O[C@H]3[C@H](Oc4c5cc6cc4Oc4ccc(cc4Cl)[C@@H](O)[C@@H](NC(=O)[C@@H](CC(C)C)NC)C(=O)N[C@@H](CC(N)=O)C(=O)N[C@H]6C(=O)N[C@H]4C(=O)N[C@H](C(=O)N[C@H](C(=O)O)c6cc(O)c(CN[C@H]7C(O)O[C@H](CO)[C@H](O)[C@@H]7O)c(O)c6-c6cc4ccc6O)[C@H](O)c4ccc(c(Cl)c4)O5)O[C@H](CO)[C@@H](O)[C@@H]3O)O[C@@H](C)[C@H]2O)cc1 (some centres undefined) | 0.25 (≈ 0.138 µM) | 0.5 (≈ 0.276 µM) | 8 (≈ 4.41 µM) | 8 (≈ 4.41 µM) | 32 (≈ 17.6 µM) | 16 (≈ 8.82 µM) | 1 (≈ 0.551 µM)
10 | CN[C@H](CC(C)C)C(=O)N[C@H]1C(=O)N[C@@H](CC(N)=O)C(=O)N[C@H]2C(=O)N[C@H]3C(=O)N[C@H](C(=O)N[C@H](C(=O)NCCCN(C)C)c4cc(O)c(C)c(O)c4-c4cc3ccc4O)[C@H](O)c3ccc(c(Cl)c3)Oc3cc2cc(c3O[C@@H]2O[C@H](CO)[C@@H](O)[C@H](O)[C@H]2O[C@H]2C[C@](C)(NCc3ccc(-c4ccc(Cl)cc4)cc3)[C@H](O)[C@H](C)O2)Oc2ccc(cc2Cl)[C@H]1O | 1 (≈ 0.572 µM) | 1 (≈ 0.572 µM) | 0.5 (≈ 0.286 µM) | 1 (≈ 0.572 µM) | 1 (≈ 0.572 µM) | 0.12 (≈ 0.0686 µM) | 2 (≈ 1.14 µM)
11 | CN[C@H](CC(C)C)C(=O)N[C@H]1C(=O)N[C@@H](CC(N)=O)C(=O)N[C@H]2C(=O)N[C@H]3C(=O)N[C@H](C(=O)N[C@H](C(=O)NCCCN(C)C)c4cc(O)c(CNCCO[C@H]5O[C@H](CO)[C@@H](O)[C@H](O)[C@@H]5O)c(O)c4-c4cc3ccc4O)[C@H](O)c3ccc(c(Cl)c3)Oc3cc2cc(c3O[C@@H]2O[C@H](CO)[C@@H](O)[C@H](O)[C@H]2O[C@H]2C[C@](C)(NCc3ccc(-c4ccc(Cl)cc4)cc3)[C@H](O)[C@H](C)O2)Oc2ccc(cc2Cl)[C@H]1O | 2 (≈ 1.02 µM) | 4 (≈ 2.03 µM) | 0.5 (≈ 0.254 µM) | 1 (≈ 0.508 µM) | 2 (≈ 1.02 µM) | 0.5 (≈ 0.254 µM) | 4 (≈ 2.03 µM)
12 | CCCCCCCCCCNCCN[C@@]1(C)C[C@H](O[C@H]2[C@H](Oc3c4cc5cc3Oc3ccc(cc3Cl)[C@@H](O)[C@@H](NC(=O)[C@@H](CC(C)C)NC)C(=O)N[C@@H](CC(N)=O)C(=O)N[C@H]5C(=O)N[C@H]3C(=O)N[C@H](C(=O)N[C@H](C(=O)O)c5cc(O)c(CN[C@@H]6C(O)O[C@H](CO)[C@@H](O)[C@@H]6O)c(O)c5-c5cc3ccc5O)[C@H](O)c3ccc(c(Cl)c3)O4)O[C@H](CO)[C@@H](O)[C@@H]2O)O[C@@H](C)[C@H]1O (some centres undefined) | 8 (≈ 4.39 µM) | 32 (≈ 17.5 µM) | 64 (≈ 35.1 µM) | 64 (≈ 35.1 µM) | 32 (≈ 17.5 µM) | 8 (≈ 4.39 µM) | 16 (≈ 8.77 µM)

From ChEMBL document CHEMBL4052823, “Extra Sugar on Vancomycin: New Analogues for Combating Multidrug-Resistant Staphylococcus aureus and Vancomycin-Resistant Enterococci” (J Med Chem, 2018)
